First the molecules themselves.
B1: tRNA (parent)
chain: GUUCCGUUGGCGUAAUGGUAACGCGUCUCCCUCCUAAGGAGAAGACUGCGGGUUCGAGUCCCGUACGGAACG

Fewer inactive variants are shown than the library holds.

The variants in the series derive from B1. As to the kind of experiment: yeast fitness relative to wild type (ratio to wild type); higher = fitter; tRNA-Arg(CCU), competitive growth, 37 C, YPD. An outline of the steps:
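Gene amplicons from the start population and from each of six end populations were read by 100-nucleotide paired-end sequencing. Those end populations came from pooled Saccharomyces cerevisiae strains carrying tRNA-Arg(CCU) gene variants at the native locus, competed in YPD at 37°C for 24 hours. Fitness relative to wild type was worked out from changes in genotype frequencies. Genotypes needed ≥ 100 starting reads, and estimates < 0.5 were set to 0.5.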
C5U C31U G39A A57C: the yeast fitness came out at 0.574.

On to C5U C46A C66U, for which the yeast fitness is 0.663.

For C5U C27A A42U G48A C49G C60A, the yeast fitness turned out to be 0.592.

As for C5U C27U A37C C60A C66U, the yeast fitness is at most 0.5.

C5U C29U A45U: the yeast fitness was 0.924.

Consider C5U G6C A36C G48C C62U, for which the yeast fitness came out at 0.546.

Regarding C5U C29G G63A, the yeast fitness was at most 0.5.

With C5U C22G U28A C31G C55A G68C, the yeast fitness was 0.542.

As for C5U G9A U26C G67U, the yeast fitness was at most 0.5.

Consider C5U C46G G52C C62G C66U, for which the yeast fitness is at most 0.5.

With C5U G6U C11U A15G G48C, the yeast fitness was at most 0.5.

For C5U C34U A69U, the yeast fitness was found to be 0.59.

On to C5U C34A G50C, for which the yeast fitness was at most 0.5.

With C5U C22G U26G A42C G51A, the yeast fitness was 0.537.

For C5U G9A C34A, the yeast fitness was found to be 0.704.

For C5U C46G C49G, the yeast fitness was 0.527.

For the variant C5U C31G C33G C34U G68A, the yeast fitness was 0.671.

Turning to C5U C24U C46G A65C, the yeast fitness was 0.537.

For the variant C5U C66U, the yeast fitness turned out to be 0.877.

In the case of C5U C31U G48C, the yeast fitness came to 0.682.

With C5U C30U A45U, the yeast fitness is 0.701.

Take C5U C33A A36C A37C A43G: the yeast fitness was at most 0.5.

For C5U C29A A45C, the yeast fitness is 0.669.

Turning to C5U C22U C33U C61G, the yeast fitness was at most 0.5.

For the variant C5U C49U C66U, the yeast fitness was determined as 0.887.

Consider C5U G6A G44C G63A, for which the yeast fitness is at most 0.5.

Take C5U C22U A37U G68U: the yeast fitness is at most 0.5.

As for C5U C31U G50A U54C C55G, the yeast fitness is at most 0.5.

On to C5U C46U A57G A70C, for which the yeast fitness was at most 0.5.

Take C5U C49U U64A: the yeast fitness is at most 0.5.

For C5U C61A C66A, the yeast fitness was at most 0.5.

As to C5U G12C A40C G56C, the yeast fitness is at most 0.5.

Regarding C5U C27U C61G, the yeast fitness was at most 0.5.

For C5U C22G C29G G68C, the yeast fitness is at most 0.5.

As to C5U C31U G41A, the yeast fitness was 0.831.

Turning to C5U G17C C30G, the yeast fitness was at most 0.5.

With C5U G10A C27G U35G G44A, the yeast fitness is at most 0.5.

C5U G10C C30A A36U A42C U64A C66G A69U: the yeast fitness is at most 0.5.

Regarding C5U G9A A20G, the yeast fitness stood at 0.663.

For the variant C5U C22A G25A, the yeast fitness amounted to 0.781.

For C5U G10A C27G, the yeast fitness was at most 0.5.

Turning to C5U C22G C30U C33G A69G, the yeast fitness turned out to be 0.552.

Turning to C5U C33A C55U, the yeast fitness is at most 0.5.

Turning to C5U G12A C22U C33U, the yeast fitness is at most 0.5.

On to C5U C22U A45G, for which the yeast fitness worked out at 0.666.

C5U C22G C66G: the yeast fitness is 0.547.

With C5U G12A U47G C49U G68C, the yeast fitness was at most 0.5.

For C5U C24U A42C A57U G63C, the yeast fitness was at most 0.5.

C5U C22G C24G C30A C31U: the yeast fitness was at most 0.5.

C5U C30G A36U G51A G52A U64G: the yeast fitness is at most 0.5.

As to C5U G23A C46G C49G, the yeast fitness is at most 0.5.

As to C5U G23A C62G, the yeast fitness is 0.538.

In the case of C5U G6C A14G, the yeast fitness was at most 0.5.

Turning to C5U C34G C55A G63C, the yeast fitness was at most 0.5.

With C5U C27G G38U, the yeast fitness was at most 0.5.

Turning to C5U C24U U32C, the yeast fitness was found to be 0.72.

For the variant C5U C49U G67C, the yeast fitness amounted to 0.608.

C5U C22G C29G: the yeast fitness was determined as 0.602.

Regarding C5U C31U C46U G51A, the yeast fitness worked out at 0.69.

Turning to C5U C24A A65U, the yeast fitness was determined as 0.733.

In the case of C5U C60A C62G, the yeast fitness was at most 0.5.

Turning to C5U C34A C49A U59G, the yeast fitness is at most 0.5.

As to C5U G10C C33U C46G, the yeast fitness is at most 0.5.

Consider C5U C31G G51C, for which the yeast fitness came to 0.572.

For C5U C46G C62U C66G, the yeast fitness stood at 0.538.

As to C5U C66G G68C, the yeast fitness stood at 0.541.

With C5U C33A G39C G51C C62U A69C, the yeast fitness was 0.543.

Turning to C5U C49U C61A, the yeast fitness was at most 0.5.

As to C5U G18C A45U, the yeast fitness was at most 0.5.

On to C5U G23A C31U A65G, for which the yeast fitness was at most 0.5.

Turning to C5U C24U A42C A57U, the yeast fitness is 0.534.

Turning to C5U C33G C34G C46U, the yeast fitness was at most 0.5.

Consider C5U G10A G68C, for which the yeast fitness was at most 0.5.

For C5U C24G U32G A36G C60A A65U, the yeast fitness amounted to 0.535.

For C5U C22G C29A A45U, the yeast fitness came out at 0.627.

Regarding C5U C55G, the yeast fitness is 0.676.

Turning to C5U C24G C30G A36U C55U A69C, the yeast fitness was at most 0.5.

On to C5U C33U G39A, for which the yeast fitness turned out to be 0.649.

Take C5U G12C A43G G56A: the yeast fitness was at most 0.5.

As for C5U C34G A45U U53G A57G, the yeast fitness worked out at 0.672.

C5U C31G G68C: the yeast fitness came out at 0.645.

Turning to C5U C22U C66U, the yeast fitness is at most 0.5.

Consider C5U G10A U54C A57G, for which the yeast fitness is at most 0.5.

Regarding C5U C34G A45U, the yeast fitness is 0.534.

Consider C5U C29U A43U, for which the yeast fitness amounted to 0.89.

Turning to C5U G9A C62U, the yeast fitness came out at 0.995.

C5U C24G A37U G56A A65C: the yeast fitness is at most 0.5.

For the variant C5U G10C A21U C22U C24U U32C C46U C61G, the yeast fitness was at most 0.5.

Take C5U C34A A36G: the yeast fitness is at most 0.5.

Regarding C5U G10A A20G A36U A43C, the yeast fitness is at most 0.5.

Regarding C5U G23A C27G C31G G50C G58C, the yeast fitness was 0.557.

Take C5U C24U A42C A57U C62A: the yeast fitness is at most 0.5.

In the case of C5U C22U C24A G56C U59G, the yeast fitness is at most 0.5.

For the variant C5U C24A C27G C61A C66G, the yeast fitness came out at 0.624.

Take C5U G9C A42G: the yeast fitness was determined as 0.626.

With C5U C33G C49A A70C, the yeast fitness was at most 0.5.

C5U C24A C33U A70U: the yeast fitness was at most 0.5.

Turning to C5U C30U G44C G67C, the yeast fitness is at most 0.5.

For C5U G17C, the yeast fitness came to 0.721.

Take C5U C55A C62A: the yeast fitness is at most 0.5.

In the case of C5U C24U G44C C60A, the yeast fitness came out at 0.527.

With C5U G9A A21G C55U, the yeast fitness was at most 0.5.

Take C5U C34U C49U U53C G67U: the yeast fitness is at most 0.5.

For the variant C5U C34A A36G G63A, the yeast fitness is at most 0.5.

As to C5U C34A C55G, the yeast fitness was at most 0.5.

Turning to C5U C27U A37C, the yeast fitness was at most 0.5.

As for C5U C29G G68A, the yeast fitness is at most 0.5.

C5U C22U C27U A42G G48A C55A C60A A70U: the yeast fitness was at most 0.5.

As for C5U C33G A36U, the yeast fitness was at most 0.5.

Turning to C5U C62G G63C A65U, the yeast fitness is at most 0.5.

For the variant C5U G12C A21C C24A G41C U53A, the yeast fitness is at most 0.5.

Regarding C5U C24U C29A, the yeast fitness came to 0.574.

As for C5U C31G A40G A45G C46G G48A, the yeast fitness is at most 0.5.

Regarding C5U G12A C49U, the yeast fitness turned out to be 0.612.

Turning to C5U C22U C31G C33G C34U G68A, the yeast fitness was at most 0.5.

On to C5U G10A A36G G44C, for which the yeast fitness was at most 0.5.

Turning to C5U C55U G67C, the yeast fitness was at most 0.5.

As to C5U G10C A15G C29G A40C A43U U47A C60A, the yeast fitness is at most 0.5.

As to C5U C22A C62G, the yeast fitness was determined as 0.546.

Consider C5U C30G C31A G63C, for which the yeast fitness was at most 0.5.

As to C5U C29A A65C, the yeast fitness is at most 0.5.

C5U C33U A37C A42U U47C G52A U54C G67A: the yeast fitness was at most 0.5.

For the variant C5U C46U, the yeast fitness worked out at 1.07.

As for C5U C46A, the yeast fitness is 1.

As to C5U C29G C33U, the yeast fitness was at most 0.5.

With C5U C30A A42U, the yeast fitness worked out at 0.59.

As to C5U C33G G38A C60A, the yeast fitness was determined as 0.542.

For C5U G9A G51C G52C, the yeast fitness was at most 0.5.

In the case of C5U C22G A70U, the yeast fitness worked out at 0.754.

Turning to C5U G17U A70U, the yeast fitness is at most 0.5.

As for C5U G17A C46U G58A G63A U64A, the yeast fitness is at most 0.5.

Regarding C5U C34A G39C G52A G58A, the yeast fitness was at most 0.5.

As for C5U C29A, the yeast fitness turned out to be 0.569.

On to C5U C29U, for which the yeast fitness came to 0.867.

Take C5U C22U C62U: the yeast fitness was found to be 0.66.

Turning to C5U G10A C27G A57G, the yeast fitness stood at 0.541.

As to C5U G10A C22U A40G G56C C66A, the yeast fitness was at most 0.5.

As for C5U C22G C30U C33G, the yeast fitness was at most 0.5.

Take C5U G9C U64A: the yeast fitness was determined as 0.577.

For the variant C5U C34A G63A, the yeast fitness is at most 0.5.

C5U G10A C34U G68U A69U: the yeast fitness worked out at 0.505.

C5U G10A G38C: the yeast fitness is at most 0.5.

With C5U C46U C55G U64A, the yeast fitness turned out to be 0.638.

Regarding C5U G17A C49G C60A, the yeast fitness is at most 0.5.

Turning to C5U G9A A43C, the yeast fitness is 0.653.

In the case of C5U G25A A69C, the yeast fitness turned out to be 0.728.

As for C5U C27G U32A, the yeast fitness worked out at 0.561.

As to C5U C30U A40U, the yeast fitness was 0.567.

On to C5U C29U A43G G48C C55A, for which the yeast fitness was at most 0.5.

Turning to C5U C22G C29A A45U A70U, the yeast fitness worked out at 0.539.

As for C5U C24A G41A A69C, the yeast fitness was at most 0.5.

In the case of C5U G17C C46A, the yeast fitness came to 0.556.

For C5U G12C U19A, the yeast fitness was at most 0.5.

Turning to C5U C29G G44A A57U, the yeast fitness was at most 0.5.

On to C5U G17A A21G A37G G39C G44C C46A U54C A65C, for which the yeast fitness is at most 0.5.

In the case of C5U C49U A65C, the yeast fitness was 0.745.

On to C5U C49U A65U, for which the yeast fitness is 0.644.

Take C5U C31G A45U C62U: the yeast fitness amounted to 0.629.

Regarding C5U G17C G18C C60G C61G, the yeast fitness is at most 0.5.

With C5U C27G U28G, the yeast fitness was at most 0.5.

Regarding C5U C33G C46A C66A, the yeast fitness is at most 0.5.

For the variant C5U G6A C22U G25C, the yeast fitness is at most 0.5.

As for C5U C27U A37C C60A, the yeast fitness was found to be 0.546.

With C5U G18C C22U G50A G52C, the yeast fitness is at most 0.5.

For C5U C22U G23C A36G G67A, the yeast fitness was at most 0.5.

Consider C5U C31U C61A, for which the yeast fitness came out at 0.552.

As for C5U C29G C49U A69U, the yeast fitness was at most 0.5.

(Values after the RNAGym collection of RNA variant scans (doi:10.1126/science.aae0568).)
